Source: PMC10874764 (Chinese Herbal Medicines, 2023)
Read-outs that look alike come from different tables or passages of the source.

What was measured:
[1] = Stability of each chemical component in rat plasma; assay type: in vitro ADME
In short: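 Blank rat plasma was spiked at 10, 100 and 500 ng/mL and held at room temperature for 24 h, at 4 °C for 14 d, or frozen at −20 °C for 15 d. Six samples per level were assayed by HPLC-MS/MS against 1,8-dihydroxyanthraquinone internal standard. Calibration ran 5–1 000 ng/mL, with analyte/IS ratio fitted by 1/x-weighted least squares.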

[2] = assay type: in vivo, SD rats; conditions: male, SD, rat, plasma, po, 1.5 mL/200 g
[3] = Pharmacokinetics of five components in control; assay type: in vivo, SD rats; conditions: for AUC / AUC(0-t) / Cmax / MRT last / half-life / Tmax: male, SD, rat, plasma, po, 1.5 mL/200 g, n = 6; for AUC: AUC(0−i); for MRT last: MRT0−t
In short: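 Male SD rats (8-week-old, 200–220 g), four groups (n = 6). Acute liver injury induced by intraperitoneal 50% CCl4 in olive oil at 3 mL/kg; controls received olive oil; fasted with water. After 12 h, single intragastric decoction at 1.5 mL/200 g. Tail-vein blood taken at 0–12 h into heparin. HPLC-MS/MS with internal standard; compartment-model fit for AUC, Cmax, Tmax, T1/2 and MRT.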

[4] = 10 ng/mL, room temperature for 24 h
[5] = 100 ng/mL, room temperature for 24 h
[6] = 100 ng/mL, −20 °C free for 15 d
[7] = 500 ng/mL, room temperature for 24 h
[8] = 500 ng/mL, −20 °C free for 15 d
[9] = RhRR of control group, single oral 1.5 mL/200 g RhRR decoction
[10] = RhRR-EuS of control group, single oral 1.5 mL/200 g RhRR-EuS decoction
[11] = T1/2, RhRR-EuS of control group, single oral 1.5 mL/200 g RhRR-EuS decoction

Compound	Stability S [1, 4] [%]	Stability S ([1]; 10 ng/mL, −4 °C for 14 d) [%]	Stability S ([1]; 10 ng/mL, −20 °C free for 15 d) [%]	Stability S [1, 5] [%]	Stability S ([1]; 100 ng/mL, −4 °C for 14 d) [%]	Stability S [1, 6] [%]	Stability S [1, 7] [%]	Stability S ([1]; 500 ng/mL, −4 °C for 14 d) [%]	Stability S [1, 8] [%]	Tmax [2] [h]	AUC [3, 9] [ng·h/mL]	AUC [3, 10] [ng·h/mL]	AUC(0-t) [3, 9] [ng·h/mL]	AUC(0-t) [3, 10] [ng·h/mL]	Cmax [3, 9] [ng/mL]	Cmax [3, 10] [ng/mL]	MRT last [3, 9] [h]	MRT last [3, 10] [h]	half-life [3, 11] [h]	Tmax [3, 9] [h]	also measured
O=C1c2cccc(O)c2C(=O)c2c(O)cc(CO)cc21 [Ae, Aloe emodin]	99.60	107	88.6	88.50	112	84.3	98.50	98.30	85.6	2	738	489	474	443	101	124	11.9	5.78	3.04	2	Tmax [3, 10]: 0.5 h
Cc1cc(O)c2c(c1)C(=O)c1cccc(O)c1C2=O [Ch, Chrysophanol]	114	99.70	105.40	105	103	102.30	90.40	96.30	99.50	0.5	712	763	662	739	164	170	5.33	5.64	1.31	1	half-life ([3]; T1/2, RhRR of control group, single oral 1.5 mL/200 g RhRR decoction): 3.64 h
Cc1cc(O)c2c(c1)C(=O)c1cc(O)cc(O)c1C2=O [Em, Emodin]	104.60	105	98.50	110.40	108	108.40	99.60	89.90	106		94.1	154	67.7	68.3	11.2	16.4	9.3	18.3	11.4	0.5	
COc1cc(O)c2c(c1)C(=O)c1cc(C)cc(O)c1C2=O [Ph, Physcion]	103	99.50	105	105	102	100.6	90.50	96.70	95.3	0.25	414	243	136	136	54.4	58.6	37.3	14.7	10.9		Tmax [3, 10]: 0.25 h
O=C(O)c1cc(O)c2c(c1)C(=O)c1cccc(O)c1C2=O [Rh, Rhein]	106.20	95.90	109.40	112.30	94.60	95.30	89.40	85.40	100.40	8	1670	1720	1440	1600	434	455	6.31	5.44	1.84		Bioavailability among the five components ([3]; all groups (control and model rats, oral RhRR or RhRR-EuS decoction)): highest
